Results: ChEMBL document CHEMBL3091458, “Design, synthesis, and biological evaluation of 1,2,4-triazole bearing 5-substituted biphenyl-2-sulfonamide derivatives as potential antihypertensive candidates” (Bioorg Med Chem, 2013)

Experiments:
[1] = Displacement of [125I]-Ang-2 from AT2 receptor in porcine myometrial membranes after 1.5 hrs; assay type: cell membranes, Sus scrofa
In short: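 Membranes were made from porcine uteri (myometrium). AT1 binding was blocked by adding losartan. [125I]Ang II binding ran in 50 mM Tris-HCl pH 7.4 with 100 mM NaCl, 10 mM MgCl2, 1 mM EDTA, 0.025% bacitracin and 0.2% BSA, at 25 °C for 1.5 h. Bound ligand was caught on GF/C filters, washed with cold Tris and gamma-counted. IC50 was the concentration displacing 50% of specific binding. Run in triplicate.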

[2] = Displacement of [125I]-Ang-2 from AT1 receptor in rat liver membranes after 1.5 hrs; assay type: cell membranes, Membrane
Rattus norvegicus [3] = assay: Antihypertensive activity in renal spontaneously hypertensive rat model assessed as reduction of mean arterial pressure at 20 mg/kg, po measured at 4 hrs by tail-cuff method relative to control; assay type: functional, Artery
In short: (§1)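 Spontaneously hypertensive rats were dosed orally with the test agent at 20 mg/kg, with a saline-dosed control group. SAP, DAP, MAP and heart rate were recorded before dosing and at 1, 2, 4, 6 and 8 h after. Change was taken as the post-dose value minus the pre-dose value. Significance was judged against the control at p < 0.1 and p < 0.05.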

Rattus norvegicus [4] = assay: Antihypertensive activity in renal spontaneously hypertensive rat model assessed as reduction of systolic arterial pressure at 20 mg/kg, po measured at 8 hrs by tail-cuff method relative to control; assay type: functional, Artery; in short: as §1
Rattus norvegicus [5] = assay: Toxicity in renal spontaneously hypertensive rat model assessed as reduction of heart rate at 20 mg/kg, po measured at 4 hrs by tail-cuff method relative to control; assay type: organism-based; parameters: dose 20 mg/kg, route oral; conditions: in vivo; in short: as §1
Rattus norvegicus [6] = assay: Toxicity in renal spontaneously hypertensive rat model assessed as reduction of heart rate at 20 mg/kg, po measured at 8 hrs by tail-cuff method relative to control; assay type: organism-based; parameters: dose 20 mg/kg, route oral; conditions: in vivo; in short: as §1
Rattus norvegicus [7] = assay: Antihypertensive activity in renal spontaneously hypertensive rat model assessed as reduction of diastolic arterial pressure at 20 mg/kg, po measured at 8 hrs by tail-cuff method relative to control; assay type: functional, Artery; in short: as §1
Rattus norvegicus [8] = assay: Antihypertensive activity in renal spontaneously hypertensive rat model assessed as reduction of mean arterial pressure at 20 mg/kg, po measured at 1 hr by tail-cuff method relative to control; assay type: functional, Artery; in short: as §1
Rattus norvegicus [9] = assay: Antihypertensive activity in renal spontaneously hypertensive rat model assessed as reduction of diastolic arterial pressure at 20 mg/kg, po measured at 4 hrs by tail-cuff method relative to control; assay type: functional, Artery; in short: as §1
Rattus norvegicus [10] = assay: Antihypertensive activity in renal spontaneously hypertensive rat model assessed as reduction of systolic arterial pressure at 20 mg/kg, po measured at 6 hrs by tail-cuff method relative to control; assay type: functional, Artery; in short: as §1
Rattus norvegicus [11] = assay: Antihypertensive activity in renal spontaneously hypertensive rat model assessed as reduction of systolic arterial pressure at 20 mg/kg, po measured at 4 hrs by tail-cuff method relative to control; assay type: functional, Artery; in short: as §1
Rattus norvegicus [12] = assay: Antihypertensive activity in renal spontaneously hypertensive rat model assessed as reduction of mean arterial pressure at 20 mg/kg, po measured at 8 hrs by tail-cuff method relative to control; assay type: functional, Artery; in short: as §1
Rattus norvegicus [13] = assay: Antihypertensive activity in renal spontaneously hypertensive rat model assessed as reduction of diastolic arterial pressure at 20 mg/kg, po measured at 6 hrs by tail-cuff method relative to control; assay type: functional, Artery; in short: as §1
Rattus norvegicus [14] = assay: Antihypertensive activity in renal spontaneously hypertensive rat model assessed as reduction of systolic arterial pressure at 20 mg/kg, po measured at 1 hr by tail-cuff method relative to control; assay type: functional, Artery; in short: as §1
Rattus norvegicus [15] = assay: Antihypertensive activity in renal spontaneously hypertensive rat model assessed as reduction of systolic arterial pressure at 20 mg/kg, po measured at 2 hrs by tail-cuff method relative to control; assay type: functional, Artery; in short: as §1
Rattus norvegicus [16] = assay: Toxicity in renal spontaneously hypertensive rat model assessed as reduction of heart rate at 20 mg/kg, po measured at 1 hr by tail-cuff method relative to control; assay type: organism-based; parameters: dose 20 mg/kg, route oral; conditions: in vivo; in short: as §1
Rattus norvegicus [17] = assay: Toxicity in renal spontaneously hypertensive rat model assessed as reduction of heart rate at 20 mg/kg, po measured at 6 hrs by tail-cuff method relative to control; assay type: organism-based; parameters: dose 20 mg/kg, route oral; conditions: in vivo; in short: as §1
Rattus norvegicus [18] = assay: Antihypertensive activity in renal spontaneously hypertensive rat model assessed as reduction of mean arterial pressure at 20 mg/kg, po measured at 2 hrs by tail-cuff method relative to control; assay type: functional, Artery; in short: as §1
Rattus norvegicus [19] = assay: Antihypertensive activity in renal spontaneously hypertensive rat model assessed as reduction of mean arterial pressure at 20 mg/kg, po measured at 6 hrs by tail-cuff method relative to control; assay type: functional, Artery; in short: as §1
Rattus norvegicus [20] = assay: Antihypertensive activity in renal spontaneously hypertensive rat model assessed as reduction of diastolic arterial pressure at 20 mg/kg, po measured at 1 hr by tail-cuff method relative to control; assay type: functional, Artery; in short: as §1
Rattus norvegicus [21] = assay: Antihypertensive activity in renal spontaneously hypertensive rat model assessed as reduction of diastolic arterial pressure at 20 mg/kg, po measured at 2 hrs by tail-cuff method relative to control; assay type: functional, Artery; in short: as §1
Rattus norvegicus [22] = assay: Toxicity in renal spontaneously hypertensive rat model assessed as reduction of heart rate at 20 mg/kg, po measured at 2 hrs by tail-cuff method relative to control; assay type: organism-based; parameters: dose 20 mg/kg, route oral; conditions: in vivo; in short: as §1

## CCC(=O)NS(=O)(=O)c1ccc(CC(C)C)cc1-c1ccc(Cn2cncn2)cc1
[1]
  IC50: 0.068 µM
[2]
  IC50: > 10 µM

## CCCCOC(=O)NS(=O)(=O)c1ccc(CC(C)C)cc1-c1ccc(Cn2cncn2)cc1
[1]
  IC50: 0.0004 µM
[2]
  IC50: > 10 µM
Rattus norvegicus [3]
  Activity: -14.16 mmHg
Rattus norvegicus [4]
  Activity: -15.22 mmHg
Rattus norvegicus [5]
  Activity: -14.53 bpm
Rattus norvegicus [6]
  Activity: -14.33 bpm
Rattus norvegicus [7]
  Activity: -14.1 mmHg
Rattus norvegicus [8]
  Activity: 4.43 mmHg
Rattus norvegicus [9]
  Activity: -12.32 mmHg
Rattus norvegicus [10]
  Activity: -20.94 mmHg
Rattus norvegicus [11]
  Activity: -14.29 mmHg
Rattus norvegicus [12]
  Activity: -15.09 mmHg
Rattus norvegicus [13]
  Activity: -21.36 mmHg
Rattus norvegicus [14]
  Activity: -7.25 mmHg
Rattus norvegicus [15]
  Activity: -4.26 mmHg
Rattus norvegicus [16]
  Activity: 7.25 bpm
Rattus norvegicus [17]
  Activity: -16.69 bpm
Rattus norvegicus [18]
  Activity: -4.78 mmHg
Rattus norvegicus [19]
  Activity: -21.88 mmHg
Rattus norvegicus [20]
  Activity: 4.93 mmHg
Rattus norvegicus [21]
  Activity: -3.55 mmHg
Rattus norvegicus [22]
  Activity: -5.02 bpm

## CCOC(=O)NS(=O)(=O)c1ccc(OC)cc1-c1ccc(Cn2cncn2)cc1
[1]
  IC50: 0.036 µM
[2]
  IC50: > 10 µM

## COc1ccc(S(=O)(=O)NC(=O)OCc2ccccc2)c(-c2ccc(Cn3cncn3)cc2)c1
[1]
  IC50: > 10 µM
[2]
  IC50: > 10 µM

## CCCCC(=O)NS(=O)(=O)c1ccc(CC(C)C)cc1-c1ccc(Cn2cncn2)cc1
[1]
  IC50: 0.031 µM
[2]
  IC50: > 10 µM

## CCCCOC(=O)NS(=O)(=O)c1ccc(CN(CC)CC)cc1-c1ccc(Cn2cncn2)cc1
[1]
  IC50: 0.01 µM
[2]
  IC50: > 10 µM

## CC(C)Cc1ccc(S(=O)(=O)NC(=O)OC(C)(C)C)c(-c2ccc(Cn3cncn3)cc2)c1
[1]
  IC50: 0.055 µM
[2]
  IC50: > 10 µM

## CCN(CC)Cc1ccc(S(=O)(=O)NC(=O)OCc2ccccc2)c(-c2ccc(Cn3cncn3)cc2)c1
[1]
  IC50: > 10 µM
[2]
  IC50: > 10 µM

## CCCCOC(=O)NS(=O)(=O)c1ccc(CC(C)C)cc1-c1ccc(N)cc1
[1]
  IC50: > 10 µM
[2]
  IC50: > 10 µM

## CCOC(=O)NS(=O)(=O)c1ccc(C)cc1-c1ccc(Cn2cncn2)cc1
[1]
  IC50: 0.064 µM
[2]
  IC50: > 10 µM

## CCCCc1nc(Cl)c(CO)n1Cc1ccc(-c2ccccc2-c2nnn[nH]2)cc1 [LOSARTAN]
[1]
  IC50: > 10 µM
[2]
  IC50: 0.085 µM
Rattus norvegicus [3]
  Activity: -15.13 mmHg
Rattus norvegicus [4]
  Activity: -14.02 mmHg
Rattus norvegicus [5]
  Activity: -10.57 bpm
Rattus norvegicus [6]
  Activity: -13.2 bpm
Rattus norvegicus [7]
  Activity: -13.09 mmHg
Rattus norvegicus [8]
  Activity: -3.05 mmHg
Rattus norvegicus [9]
  Activity: -14.25 mmHg
Rattus norvegicus [10]
  Activity: -20.23 mmHg
Rattus norvegicus [11]
  Activity: -15.55 mmHg
Rattus norvegicus [12]
  Activity: -14.55 mmHg
Rattus norvegicus [13]
  Activity: -17.58 mmHg
Rattus norvegicus [14]
  Activity: -2.8 mmHg
Rattus norvegicus [15]
  Activity: -5.21 mmHg
Rattus norvegicus [16]
  Activity: -2 bpm
Rattus norvegicus [17]
  Activity: -14.05 bpm
Rattus norvegicus [18]
  Activity: -7.33 mmHg
Rattus norvegicus [19]
  Activity: -19.12 mmHg
Rattus norvegicus [20]
  Activity: -7.76 mmHg
Rattus norvegicus [21]
  Activity: -8.96 mmHg
Rattus norvegicus [22]
  Activity: -7.1 bpm

## CCCCC(=O)NS(=O)(=O)c1ccc(OC)cc1-c1ccc(Cn2cncn2)cc1
[1]
  IC50: 0.099 µM
[2]
  IC50: > 10 µM

## Cc1ccc(C(=O)NS(=O)(=O)c2ccc(CC(C)C)cc2-c2ccc(Cn3cncn3)cc2)cc1
[1]
  IC50: > 10 µM
[2]
  IC50: > 10 µM

## CCCCC(=O)NS(=O)(=O)c1ccc(C)cc1-c1ccc(Cn2cncn2)cc1
[1]
  IC50: 0.106 µM
[2]
  IC50: > 10 µM

## CCCCOC(=O)NS(=O)(=O)c1ccc(OC)cc1-c1ccc(Cn2cncn2)cc1
[1]
  IC50: 0.005 µM
[2]
  IC50: > 10 µM
Rattus norvegicus [3]
  Activity: -10.15 mmHg
Rattus norvegicus [4]
  Activity: -10.1 mmHg
Rattus norvegicus [5]
  Activity: -13.45 bpm
Rattus norvegicus [6]
  Activity: -22.9 bpm
Rattus norvegicus [7]
  Activity: -13.1 mmHg
Rattus norvegicus [8]
  Activity: -4.09 mmHg
Rattus norvegicus [9]
  Activity: -10.32 mmHg
Rattus norvegicus [10]
  Activity: -18.94 mmHg
Rattus norvegicus [11]
  Activity: -10.71 mmHg
Rattus norvegicus [12]
  Activity: -12.19 mmHg
Rattus norvegicus [13]
  Activity: -17.36 mmHg
Rattus norvegicus [14]
  Activity: -3.41 mmHg
Rattus norvegicus [15]
  Activity: -4.26 mmHg
Rattus norvegicus [16]
  Activity: 7.05 bpm
Rattus norvegicus [17]
  Activity: -14.47 bpm
Rattus norvegicus [18]
  Activity: -5.62 mmHg
Rattus norvegicus [19]
  Activity: -17.08 mmHg
Rattus norvegicus [20]
  Activity: -4.21 mmHg
Rattus norvegicus [21]
  Activity: -5.06 mmHg
Rattus norvegicus [22]
  Activity: -7.64 bpm
